Source: ChEMBL document CHEMBL1671684, “In vitro resistance profile of the hepatitis C virus NS3/4A protease inhibitor TMC435” (Antimicrob Agents Chemother, 2010)

Legend:
[1] = system: Hepatitis C virus; experiment: Antiviral activity against Hepatitis C virus subtype 1b expressing NS3 Q80R and R155K mutant infected in HuH7 cells after 48 hrs by luciferase reporter assay; assay type: functional, organism-based, Hepacivirus hominis; conditions: genotype 1b, Huh-7, 48 h
Method in brief: (§1)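 Genotype 1b con1 subgenomic bicistronic replicon (clone ET) with luciferase reporter and adaptive mutations E1202G, T1280I, K1846T, carrying site-directed NS3 single or double mutations. 10 μg wild-type or mutant replicon RNA electroporated into Huh7-lunet cells, seeded 4,000 cells/well over a nine-point inhibitor dilution series, 48 h at 37°C, 5% CO2, then luminescence read. EC50 taken as median of individual experiments; fold change relative to parental replicon EC50.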

[2] = system: Hepatitis C virus; experiment: Antiviral activity against Hepatitis C virus subtype 1b expressing NS3 R155I mutant infected in HuH7 cells after 48 hrs by luciferase reporter assay; assay type: functional, organism-based, Hepacivirus hominis; conditions: genotype 1b, Huh-7, 48 h; method in brief: as §1
[3] = system: Hepatitis C virus; experiment: Ratio of EC50 for Hepatitis C virus subtype 1b expressing NS3 F43V mutant to EC50 for Hepatitis C virus subtype 1b expressing WT NS3 infected in HuH7 cells after 48 hrs by luciferase reporter assay; assay type: functional, Hepacivirus hominis, genotype 1b, Huh-7
Method in brief: (§2)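 Transient replicon assay: site-directed single or multiple NS3 mutations engineered into genotype 1b (con1, clone ET) subgenomic bicistronic replicon with luciferase reporter and adaptive mutations E1202G, T1280I, K1846T. Huh7-lunet cells electroporated with 10 μg wild-type or mutant replicon RNA, seeded 4,000 cells/well with nine-point inhibitor dilution; 48 h, 37°C, 5% CO2; luminescence read-out. EC50 as median of individual experiments; fold change versus parental replicon EC50.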

[4] = system: Hepatitis C virus; experiment: Ratio of EC50 for Hepatitis C virus subtype 1b expressing NS3 A156G mutant to EC50 for Hepatitis C virus subtype 1b expressing WT NS3 infected in HuH7 cells after 48 hrs by luciferase reporter assay; assay type: functional, Hepacivirus hominis, genotype 1b, Huh-7; method in brief: as §1
[5] = system: Hepatitis C virus; experiment: Ratio of EC50 for Hepatitis C virus subtype 1b expressing NS3 V36L mutant to EC50 for Hepatitis C virus subtype 1b expressing WT NS3 infected in HuH7 cells after 48 hrs by luciferase reporter assay; assay type: functional, Hepacivirus hominis, genotype 1b, Huh-7; method in brief: as §2
[6] = system: Hepatitis C virus; experiment: Antiviral activity against Hepatitis C virus subtype 1b expressing NS3 Q80G mutant infected in HuH7 cells after 48 hrs by luciferase reporter assay; assay type: functional, organism-based, Hepacivirus hominis; conditions: genotype 1b, Huh-7, 48 h; method in brief: as §1
[7] = system: Hepatitis C virus; experiment: Ratio of EC50 for Hepatitis C virus subtype 1b expressing NS3 F43I mutant to EC50 for Hepatitis C virus subtype 1b expressing WT NS3 infected in HuH7 cells after 48 hrs by luciferase reporter assay; assay type: functional, Hepacivirus hominis, genotype 1b, Huh-7; method in brief: as §2
[8] = system: Hepatitis C virus; experiment: Antiviral activity against Hepatitis C virus subtype 1b expressing WT NS3 infected in HuH7 cells after 48 hrs by luciferase reporter assay; assay type: functional, organism-based, Hepacivirus hominis; conditions: genotype 1b, Huh-7, 48 h
Method in brief: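 Huh7-lunet cells were electroporated with 10 μg wild-type genotype 1b subgenomic replicon RNA (clone ET; luciferase reporter; E1202G, T1280I, K1846T). They were seeded at 4,000 cells/well over a nine-point compound dilution series. After 48 h at 37°C, 5% CO2, luciferase reagent was added 1:1, followed by 10–20 min in the dark and a luminescence read. EC50 is the median of individual-experiment EC50s.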

[9] = system: Hepatitis C virus; experiment: Ratio of EC50 for Hepatitis C virus subtype 1b expressing NS3 Q80R and D168A mutant to EC50 for Hepatitis C virus subtype 1b expressing WT NS3 infected in HuH7 cells after 48 hrs by luciferase reporter assay; assay type: functional, Hepacivirus hominis, genotype 1b, Huh-7; method in brief: as §2
[10] = system: Hepatitis C virus; experiment: Antiviral activity against Hepatitis C virus subtype 1b expressing NS3 V36A mutant infected in HuH7 cells after 48 hrs by luciferase reporter assay; assay type: functional, organism-based, Hepacivirus hominis; conditions: genotype 1b, Huh-7, 48 h; method in brief: as §1
[11] = system: Hepatitis C virus; experiment: Antiviral activity against Hepatitis C virus subtype 1b expressing NS3 Q80K and R155K mutant infected in HuH7 cells after 48 hrs by luciferase reporter assay; assay type: functional, organism-based, Hepacivirus hominis; conditions: genotype 1b, Huh-7, 48 h; method in brief: as §1
[12] = system: Hepatitis C virus; experiment: Ratio of EC50 for Hepatitis C virus subtype 1b expressing NS3 R155T mutant to EC50 for Hepatitis C virus subtype 1b expressing WT NS3 infected in HuH7 cells after 48 hrs by luciferase reporter assay; assay type: functional, Hepacivirus hominis, genotype 1b, Huh-7; method in brief: as §2
[13] = system: Hepatitis C virus; experiment: Antiviral activity against Hepatitis C virus subtype 1b expressing NS3 R155M mutant infected in HuH7 cells after 48 hrs by luciferase reporter assay; assay type: functional, organism-based, Hepacivirus hominis; conditions: genotype 1b, Huh-7, 48 h; method in brief: as §1
[14] = system: Hepatitis C virus; experiment: Antiviral activity against Hepatitis C virus subtype 1b expressing NS3 Q80R and D168A mutant infected in HuH7 cells after 48 hrs by luciferase reporter assay; assay type: functional, organism-based, Hepacivirus hominis; conditions: genotype 1b, Huh-7, 48 h; method in brief: as §1
[15] = system: Hepatitis C virus; experiment: Ratio of EC50 for Hepatitis C virus subtype 1b expressing NS3 A156T mutant to EC50 for Hepatitis C virus subtype 1b expressing WT NS3 infected in HuH7 cells after 48 hrs by luciferase reporter assay; assay type: functional, Hepacivirus hominis, genotype 1b, Huh-7; method in brief: as §1
[16] = system: Hepatitis C virus; experiment: Antiviral activity against Hepatitis C virus subtype 1b expressing NS3 A156V mutant infected in HuH7 cells after 48 hrs by luciferase reporter assay; assay type: functional, organism-based, Hepacivirus hominis; conditions: genotype 1b, Huh-7, 48 h; method in brief: as §1
[17] = system: Hepatitis C virus; experiment: Antiviral activity against Hepatitis C virus subtype 1b expressing NS3 Q80K mutant infected in HuH7 cells after 48 hrs by luciferase reporter assay; assay type: functional, organism-based, Hepacivirus hominis; conditions: genotype 1b, Huh-7, 48 h; method in brief: as §1
[18] = system: Hepatitis C virus; experiment: Antiviral activity against Hepatitis C virus subtype 1b expressing NS3 V36L mutant infected in HuH7 cells after 48 hrs by luciferase reporter assay; assay type: functional, organism-based, Hepacivirus hominis; conditions: genotype 1b, Huh-7, 48 h; method in brief: as §1
[19] = system: Hepatitis C virus; experiment: Antiviral activity against Hepatitis C virus subtype 1b expressing NS3 D168E mutant infected in HuH7 cells after 48 hrs by luciferase reporter assay; assay type: functional, organism-based, Hepacivirus hominis; conditions: genotype 1b, Huh-7, 48 h; method in brief: as §1
[20] = system: Hepatitis C virus; experiment: Antiviral activity against Hepatitis C virus subtype 1b expressing NS3 R109K mutant infected in HuH7 cells after 48 hrs by luciferase reporter assay; assay type: functional, organism-based, Hepacivirus hominis; conditions: genotype 1b, Huh-7, 48 h; method in brief: as §1
[21] = system: Hepatitis C virus; experiment: Antiviral activity against Hepatitis C virus subtype 1b expressing NS3 F43I mutant infected in HuH7 cells after 48 hrs by luciferase reporter assay; assay type: functional, organism-based, Hepacivirus hominis; conditions: genotype 1b, Huh-7, 48 h; method in brief: as §1
[22] = system: Hepatitis C virus; experiment: Antiviral activity against Hepatitis C virus subtype 1b expressing NS3 D168A mutant infected in HuH7 cells after 48 hrs by luciferase reporter assay; assay type: functional, organism-based, Hepacivirus hominis; conditions: genotype 1b, Huh-7, 48 h; method in brief: as §1
[23] = system: Hepatitis C virus; experiment: Antiviral activity against Hepatitis C virus subtype 1b expressing NS3 Q80R mutant infected in HuH7 cells after 48 hrs by luciferase reporter assay; assay type: functional, organism-based, Hepacivirus hominis; conditions: genotype 1b, Huh-7, 48 h; method in brief: as §1
[24] = system: Hepatitis C virus; experiment: Antiviral activity against Hepatitis C virus subtype 1b expressing NS3 Q80R and D168E mutant infected in HuH7 cells after 48 hrs by luciferase reporter assay; assay type: functional, organism-based, Hepacivirus hominis; conditions: genotype 1b, Huh-7, 48 h; method in brief: as §1
[25] = system: Hepatitis C virus; experiment: Ratio of EC50 for Hepatitis C virus subtype 1b expressing NS3 F43S mutant to EC50 for Hepatitis C virus subtype 1b expressing WT NS3 infected in HuH7 cells after 48 hrs by luciferase reporter assay; assay type: functional, Hepacivirus hominis, genotype 1b, Huh-7; method in brief: as §2
[26] = system: Hepatitis C virus; experiment: Antiviral activity against Hepatitis C virus subtype 1b expressing NS3 A156G mutant infected in HuH7 cells after 48 hrs by luciferase reporter assay; assay type: functional, organism-based, Hepacivirus hominis; conditions: genotype 1b, Huh-7, 48 h; method in brief: as §1
[27] = system: Hepatitis C virus; experiment: Ratio of EC50 for Hepatitis C virus subtype 1b expressing NS3 Q80L mutant to EC50 for Hepatitis C virus subtype 1b expressing WT NS3 infected in HuH7 cells after 48 hrs by luciferase reporter assay; assay type: functional, Hepacivirus hominis, genotype 1b, Huh-7; method in brief: as §2
[28] = system: Hepatitis C virus; experiment: Antiviral activity against Hepatitis C virus subtype 1b expressing NS3 R155G mutant infected in HuH7 cells after 48 hrs by luciferase reporter assay; assay type: functional, organism-based, Hepacivirus hominis; conditions: genotype 1b, Huh-7, 48 h; method in brief: as §1
[29] = system: Hepatitis C virus; experiment: Ratio of EC50 for Hepatitis C virus subtype 1b expressing NS3 D168A mutant to EC50 for Hepatitis C virus subtype 1b expressing WT NS3 infected in HuH7 cells after 48 hrs by luciferase reporter assay; assay type: functional, Hepacivirus hominis, genotype 1b, Huh-7; method in brief: as §1
[30] = system: Hepatitis C virus; experiment: Ratio of EC50 for Hepatitis C virus subtype 1b expressing NS3 F43S and D168E mutant to EC50 for Hepatitis C virus subtype 1b expressing WT NS3 infected in HuH7 cells after 48 hrs by luciferase reporter assay; assay type: functional, Hepacivirus hominis, genotype 1b, Huh-7; method in brief: as §2

Row | Structure (SMILES) | EC50 [1] | EC50 [2] | Ratio EC50 [3] | Ratio EC50 [4] | Ratio EC50 [5] | EC50 [6] | Ratio EC50 [7] | EC50 [8] | Ratio EC50 [9] | EC50 [10] | EC50 [11] | Ratio EC50 [12] | EC50 [13] | EC50 [14] | Ratio EC50 [15] | EC50 [16] | EC50 [17] | EC50 [18] | EC50 [19] | EC50 [20] | other results
1 | COc1ccc2c(O[C@@H]3C[C@H]4C(=O)N[C@]5(C(=O)NS(=O)(=O)C6CC6)C[C@H]5/C=C\CCCCN(C)C(=O)[C@@H]4C3)cc(-c3nc(C(C)C)cs3)nc2c1C [SIMEPREVIR] | 2850 nM | 6.6 nM | 99 | 16 | 1.7 | 22 nM | 89 | 11 nM | 2655 | 34 nM | 4650 nM | 24 | 3.5 nM | 16900 nM | 44 | 2150 nM | 62 nM | 18 nM | 302 nM | 11 nM | EC50 [21]: 562 nM; EC50 [22]: 6360 nM; EC50 [23]: 49 nM; EC50 [24]: 5900 nM; Ratio EC50 [25]: 12; EC50 [26]: 206 nM; Ratio EC50 [27]: 2.1; EC50 [28]: 350 nM; Ratio EC50 [29]: 594; Ratio EC50 [30]: 694
2 | CC(C)(C)NC(=O)N[C@H](C(=O)N1C[C@H]2[C@@H]([C@H]1C(=O)NC(CC1CCC1)C(=O)C(N)=O)C2(C)C)C(C)(C)C (stereo not given in full) [BOCEPREVIR] | 680 nM | 5340 nM | 2.4 | 2.1 | 1.6 | 127 nM | 1.1 | 148 nM | 0.5 | 1450 nM | 1080 nM | 51 | 792 nM | 113 nM | 65 | 9670 nM | 94 nM | 110 nM | 69 nM | 33 nM | EC50 [21]: 242 nM; EC50 [22]: 100 nM; EC50 [23]: 85 nM; EC50 [24]: 62 nM; Ratio EC50 [25]: 5.2; EC50 [26]: 65 nM; Ratio EC50 [27]: 0.9; EC50 [28]: 4470 nM; Ratio EC50 [29]: 0.7; Ratio EC50 [30]: 3.2
